The values below come from ChEMBL document CHEMBL1157559, “Synthesis and biological evaluation of novel pyrazolyl-2,4-thiazolidinediones as anti-inflammatory and neuroprotective agents” (Bioorg Med Chem, 2010).

Broadly, the EC50 is the concentration needed to bring the measured effect to its halfway point. As usually defined, the IC50 is the concentration at which inhibition is half-maximal. For orientation: inhibition in vivo means the percentage by which the read-out fell short of the control. The term ED50 denotes the midpoint of the dose-response relation.

Molecules are shown by their SMILES. Calls of active or inactive are those of the source. The rule behind the calls is not given here. Where only a bound is given, the exact number is not on record here.

Data set [1] is described as follows: Acute toxicity in po dosed Swiss albino mouse after 24 hrs. In kind it is organism-based. Conditions: in vivo, read-out: ALD50. The method in brief:
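Four groups of five Swiss albino mice (20–30 g), fasted 24 h beforehand, given compounds orally at graded doses of 0–300 mg/kg. Mortality recorded at each dose level after 24 h to estimate the acute lethal dose (ALD50).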

For data set [2], the system named is THP-1. Kind of data set: Cytotoxicity against LPS and IFN-gamma-stimulated human THP1 cells after 24 hrs. In kind it is functional, cell-based. Conditions: THP-1, 24 h. The method in brief: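 THP-1 cells, 24-well, in DMEM-F12 with 5% FBS. Compound or DMSO added 15 min before LPS 0.5 µg/mL plus IFN-γ 150 U/mL. After 24 h, LDH release (fraction of Triton-lysed value, OD 490) and MTT were read. EC50 taken from curves of at least three independent experiments; the lower of the two assay values was reported.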

The test system of data set [3] is THP-1. Kind of data set: Inhibition of MCP1 release in human THP1 cells after 24 hrs by ELISA. In kind it is functional, cell-based. The method in brief: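 THP-1 cells pretreated 15 min with compound, then stimulated with LPS 0.5 µg/mL plus IFN-γ 150 U/mL. After 24 h, MCP-1 (ng/mL) measured in cell-free medium by ELISA.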
Data set [4] has as its system SH-SY5Y. Kind of data set: Antineurotoxicity in human SH-SY5Y cells assessed as inhibition human THP1 cell supernatant-induced cytotoxicity compound pretreated 24 to 48 hrs to THP1 cells measured after 72 hrs of supernatant addition. The class given is functional, cell-based. In outline:
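THP-1 cells in DMEM-F12 with 5% FBS, pretreated 15 min with compound or DMSO, then stimulated with LPS 0.5 µg/mL plus IFN-γ 150 U/mL for 24 or 48 h. Cell-free supernatant transferred to SH-SY5Y cells plated 24 h earlier. After 72 h, viability by LDH release and MTT. IC50 from curves of at least three independent experiments.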

For data set [5], the system named is Rattus norvegicus. Description: Antiinflammatory activity in Wistar albino rat acute inflammatory model assessed as inhibition of formalin-induced paw edema at 20 mg/kg, po administered 1 hr before formalin challenge measured after 1 hr by plethysmometer relative to control. The class given is functional. More on the design: scale not given: the % may be the effect or the level left. The method in brief: (§1)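 Male Wistar rats, 180–200 g, groups of five. Test compound 20 mg/kg po; 1 h later 0.1 mL 2% formalin injected subplantar into left hind paw under light ether anesthesia. Paw volume by water plethysmometer at 0 and 1, 2, 3, 4 h after formalin. % inhibition = (Vt−V0)control minus (Vt−V0)treated, divided by (Vt−V0)control ×100. Mean ± SEM, ANOVA with Student–Newman–Keuls.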

Data set [6] has as its system Rattus norvegicus. Kind of data set: Antiinflammatory activity in Wistar albino rat acute inflammatory model assessed as inhibition of formalin-induced paw edema at 20 mg/kg, po administered 1 hr before formalin challenge measured after 2 hrs by plethysmometer relative to control. The class given is functional. More on the design: scale not given: the % may be the effect or the level left. The method in brief:
as §1

The subject of data set [7] is Rattus norvegicus. Kind of data set: Antiinflammatory activity in Wistar albino rat acute inflammatory model assessed as inhibition of formalin-induced paw edema at 20 mg/kg, po administered 1 hr before formalin challenge measured after 3 hrs by plethysmometer relative to control. Also on record: scale not given: the % may be the effect or the level left. In kind it is functional. In outline: as §1

For data set [8], the system named is Rattus norvegicus. Description: Antiinflammatory activity in Wistar albino rat acute inflammatory model assessed as inhibition of formalin-induced paw edema at 20 mg/kg, po administered 1 hr before formalin challenge measured after 4 hrs by plethysmometer relative to control. The class given is functional. More on the design: scale not given: the % may be the effect or the level left. In outline: as §1

For data set [9], the system named is Rattus norvegicus. Kind of data set: Antiinflammatory activity in Wistar albino rat sub-acute inflammatory model assessed as inhibition of formalin-induced paw edema at 20 mg/kg, po administered daily for 7 days by plethysmometer relative to control. The class given is functional. The note with it: 168 h. The method in brief:
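Rats dosed orally at 20 mg/kg daily for 7 consecutive days. 0.1 mL 2% formalin given subplantar in left hind paw under light ether 1 h after the first oral dose, with a second injection on day 3. Paw edema weight (g) measured on day 8. % inhibition = (control − treated)/control ×100. Groups of five.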

The test system of data set [10] is Rattus norvegicus. Description: Antiinflammatory activity in Wistar albino rat sub-acute inflammatory model assessed as inhibition of turpentine oil-induced granuloma pouch exudate volume at 20 mg/kg, po 1 hr before turpentine oil challenge for 7 days assessed measured on day 8. The class given is functional. The method in brief: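 Male rats 120–150 g, five per group. Subcutaneous dorsal pouch made under ether with 2 mL air, then 0.5 mL turpentine oil injected. Compound 20 mg/kg po 1 h before turpentine, then daily for seven days. On day 8 exudate drawn by syringe under anesthesia and volume measured. % inhibition = (Vcontrol − Vtreated)/Vcontrol ×100.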

Data set [11] deals with Rattus norvegicus. Description: Antiinflammatory activity in po dosed Wistar albino rat acute inflammatory model assessed as inhibition of formalin-induced paw edema administered 1 hr before formalin challenge measured after 3 hrs by plethysmometer. In kind it is functional. In outline: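 Rats dosed orally at 5, 10, 20, 40 and 50 mg/kg body weight. Edema volume inhibition measured 3 h after subplantar formalin (2%, 0.1 mL), and ED50 determined from these doses.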

For data set [12], the system named is HL-60. Description: Inhibition of phagocyte respiratory burst in human HL60 cells after 6 to 7 days by luminol-induced chemiluminescence. The class given is functional, cell-based. The method in brief:
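HL-60 cells differentiated 6–7 days in DMEM-F12 with 10% FBS and 1.3% DMSO, washed into serum-free, phenol red-free medium, then held 30 min at 37 °C before compound or DMSO was added. Luminol injected, 7.5 min baseline recorded, then FMLP injected (final 1 µM; luminol 5 mM; DMSO 0.5%). Chemiluminescence recorded 30 min at 37 °C; read-out was area under the curve.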

Data set [13] concerns Rattus norvegicus. Kind of data set: Gastrointestinal toxicity in Wistar albino rat assessed as ulceration at 100 mg/kg/day, po administered twice daily for 3 days. The note with it: in vivo, 72 h. The class given is organism-based. More on the design: route oral. In outline:
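Male rats 180–200 g, groups of five, fasted 12 h with water available. Compounds given orally as two equal doses at 0 and 12 h, 100 mg/kg per day, for three successive days; vehicle control 1% gum acacia. Rats killed 6 h after last dose. Stomach opened along greater curvature, washed with cold saline and inspected under 3× lens for hyperemia, hemorrhage, erosions or ulcers.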

With `O=C1S/C(=C\c2cn(-c3ccccc3)nc2-c2ccc(Cl)cc2)C(=O)N1Cc1cccc(Br)c1`, the LD50 at 24 h in data set [1] was greater than 300 mg/kg. For the same molecule, in data set [2], the EC50 is 5 µM. For the same molecule, the inhibition entry in data set [3] was “inactive”. Further, the IC50 in data set [4] was 8 µM.

Regarding `CCCN1C(=O)S/C(=C\c2cn(-c3ccccc3)nc2-c2ccccc2)C1=O`, in data set [1], the LD50 at 24 h is greater than 300 mg/kg. Besides, in [2], the EC50 was greater than 100 µM. Further, the inhibition result in [3] is “inactive”.

As for `O=C1S/C(=C\c2cn(-c3ccccc3)nc2-c2ccc(Cl)cc2)C(=O)N1Cc1ccccc1`, the LD50 at 24 h in data set [1] was greater than 300 mg/kg. In addition, a half-maximal response in data set [2] (EC50) required 1 µM. Further, the inhibition entry in data set [3] is “inactive”. For the same molecule, the IC50 in [4] is 8 µM.

As for `O=C1NC(=O)/C(=C/c2cn(-c3ccccc3)nc2-c2ccccc2)S1`, the Activity is 35% in [5], 38% in data set [6], 43% in [7] and 43% in data set [8]. Further, the inhibition in vivo at 20 mg/kg in [9] and in data set [10] was 53% throughout. Further, in data set [1], the LD50 at 24 h is greater than 300 mg/kg. For the same molecule, the ED50 in data set [11] was 21.3 mg/kg. Also, the EC50 in data set [2] came to 50 µM. For the same molecule, the inhibition result in data set [3] was “inactive”. The IC50 in [12] was found to be 8 µM.

For the molecule `O=C1S/C(=C\c2cn(-c3ccccc3)nc2-c2ccccc2)C(=O)N1Cc1cccc(Br)c1`, the LD50 at 24 h in data set [1] is greater than 300 mg/kg. The EC50 in data set [2] is greater than 100 µM. In data set [3], the inhibition result is “inactive”.

For the molecule `O=C1NC(=O)/C(=C/c2cn(-c3ccccc3)nc2-c2ccc(Cl)cc2)S1`, the Activity was 41% in [5], 50% in [6], 74% in [7] and 74% in data set [8]. The inhibition in vivo at 20 mg/kg is 42% in data set [9] and 44% in data set [10]. Further, in [1], the LD50 at 24 h was greater than 300 mg/kg. Further, in [11], the ED50 turned out to be 13 mg/kg. In data set [2], this molecule showed an EC50 greater than 100 µM. In data set [3], the inhibition entry was “inactive”. This molecule also yielded an IC50 in [12] of 0.8 µM.

As to `C=CCN1C(=O)S/C(=C\c2cn(-c3ccccc3)nc2-c2ccccc2)C1=O`, the LD50 at 24 h in data set [1] was greater than 300 mg/kg. This molecule yielded an EC50 in [2] greater than 100 µM. Also, the inhibition entry in data set [3] was “inactive”. In addition, the IC50 in data set [4] amounted to 50 µM.

Turning to `O=C1S/C(=C\c2cn(-c3ccccc3)nc2-c2ccccc2)C(=O)N1Cc1ccccc1`, in [1], the LD50 at 24 h was greater than 300 mg/kg. In data set [2], this molecule gave an EC50 greater than 100 µM. Further, the inhibition result in data set [3] is “inactive”.

`CCCN1C(=O)S/C(=C\c2cn(-c3ccccc3)nc2-c2ccc(Cl)cc2)C1=O`: the LD50 at 24 h in data set [1] was greater than 300 mg/kg. Moreover, the EC50 in data set [2] was greater than 100 µM. In data set [3], the inhibition result was “inactive”.

`COc1ccc2c(c1)c(CC(=O)O)c(C)n2C(=O)c1ccc(Cl)cc1` [INDOMETHACIN]: the Activity in data set [13] is 100%.

In the case of `O=C1S/C(=C\c2cn(-c3ccccc3)nc2-c2ccc(Cl)cc2)C(=O)N1Cc1ccc(Cl)cc1`, the LD50 at 24 h in data set [1] was greater than 300 mg/kg. The response in data set [2] was half-maximal at 4 µM (EC50). Besides, the inhibition result in data set [3] was “inactive”.

As for `Cc1ccc(-c2cc(C(F)(F)F)nn2-c2ccc(S(N)(=O)=O)cc2)cc1` [CELECOXIB], the Activity in data set [5] was determined as 41%; in data set [6] it was 50%; in data set [7], 60%; in data set [8], 68%; in data set [13] it was 0%. Further, the results for the inhibition in vivo at 20 mg/kg in data set [9] and in data set [10] were 50% and 54%, respectively. For the same molecule, the ED50 in data set [11] stood at 14.3 mg/kg. Also, the EC50 in [2] stood at 50 µM. The inhibition result in [3] was “inactive”. In data set [4], the IC50 stood at 5 µM.

For the molecule `O=C1S/C(=C\c2cn(-c3ccccc3)nc2-c2ccccc2)C(=O)N1Cc1ccc(Cl)cc1`, the LD50 at 24 h in data set [1] was greater than 300 mg/kg. Further, in data set [2], the EC50 came out at 50 µM. Also, the inhibition result in data set [3] is “inactive”. Besides, the IC50 in data set [4] amounted to 80 µM.
